Screens deposited in PubChem by several laboratories.
The list is not random: actives were taken first. Their share in the collection is about 2%.
PfM18AAP inh-1 = blocks P. falciparum M18 aspartyl aminopeptidase | actives 1.2% (n = 290,000) | inhibition, % at 7.35 µM | recombinant PfM18AAP, H-Glu-NHMec fluorogenic cleavage;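 active = inhibition above the campaign mean inhibition over all tested compounds plus 3 SD, cut at about 28% in these data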;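 also: 0% = plate median of test compound wells and 100% = 2 mM ZnCl2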
RBBP9 inhibitor = blocks human serine hydrolase RBBP9; O75884; recombinant RBBP9, FP-Rh probe fluorescence polarization; inhibition, % at 7.94 µM; actives 0.2% (n = 220,000);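 active = inhibition above the campaign mean of all tested compounds plus 3 SD, cut at about 14% in these data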;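 also: plate controls were DMSO wells with RBBP9 for no effect and wells lacking RBBP9 protein for full effect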
Target sequence (O75884 whole entry, looked up): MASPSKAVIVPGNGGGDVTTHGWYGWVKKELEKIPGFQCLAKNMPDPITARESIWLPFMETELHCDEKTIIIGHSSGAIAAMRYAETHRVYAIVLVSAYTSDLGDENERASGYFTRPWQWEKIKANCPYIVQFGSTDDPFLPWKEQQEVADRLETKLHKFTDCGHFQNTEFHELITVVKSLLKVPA
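System: RBBP9 protein / Buffer or medium: Tris/NaCl buffer pH 8.0 with 0.1% Pluronic / Probe or stimulus: Serine-hydrolase probe FP-Rh, 375 nM pre-mixing / Dosing: 7.94 µM single dose, 0.794% DMSO / Times: enzyme-compound preincubation 30 min, then probe labeling 45 min, 25 °C / Technique: fluorescence polarization (mP), excitation 525 nm, emission 598 nm / Replication: singlicate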
Lipid droplet = modulators of hepatic lipid droplet formation; AML12 mouse hepatocytes, oleate lipid droplets, BODIPY imaging; inhibition, % at 6.5 µM; actives 0.4% (n = 240,000);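 active = lipid droplet intensity inhibited by at least 50%, with more than 500 cells counted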
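Technique: fluorescence imaging, 20x objective, two fields per well / Assay system: AML12 hepatocytes (mouse) / Measure: % inhibition of lipid droplet signal / Doses: 6.5 µM single-point dosing / Incubation: overnight exposure / Reagent: 100 µM oleic acid challenge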
L929 necroptosis = blocks zVAD induced death of L929 cells; actives 0.38% (n = 220,000); viability rescue, % at 10 µM; L929 zVAD necroptosis rescue, ATP luminescence, 24 h; with zVAD 60 µM;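 active = activation, scaled between plate controls, above about 75%, limit read from the data; inactive = activation under that limit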;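 also: 0% = zVAD with DMSO and 100% = DMSO alone without zVAD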
TbHK1 inh = T. brucei hexokinase 1 inhibition | AID 1430 | actives 0.11% (n = 220,000) | inhibition, % at 10 µM | recombinant TbHK1, G6PDH-coupled NADH A340;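 active = inhibition of 50% or more in the single-dose primary screen; inactive = inhibition below 50%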
TNF death inh = inhibitors of TNF-alpha induced necroptosis in Jurkat FADD-/- cells. Jurkat FADD-/- TNF necroptosis rescue, ATP luminescence, 24 h; 0 = TNF only, 100 = no-TNF cells. actives 0.068% (n = 220,000). activation (protection from cell death), % at 10 µM. AID 463075;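 active = activation, meaning protection from cell death, of at least 50% relative to plate controls; inactive = activation below 50%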;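 also: necroptosis triggered by 40 ng/mL TNF-alpha added together with compound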
PfM18AAP inh-2 = confirmation of Plasmodium falciparum M18 aspartyl aminopeptidase inhibitors. actives 28% (n = 2,400). AID 2170. inhibition, % at 7.35 µM. recombinant PfM18AAP, H-Glu-NHMec fluorogenic cleavage. shares compounds with PfM18AAP inh-1;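 active = mean inhibition over replicate wells above the hit cutoff set for the earlier primary screen, cut at about 29% in these data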;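 also: 0% = median of test compound wells and 100% = 2 mM ZnCl2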
CTSL1 counter = Cathepsin L (human) inhibition, confirmation. shares compounds with PfM18AAP inh-1. purified cathepsin L1, Z-Leu-Arg-MCA fluorescence. inhibition, % at 5.96 µM. 2,400 tested, under 10 active;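 active = average inhibition across replicates above the hit cutoff set in the earlier primary screen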;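 also: 0% = median of test compound wells and 100% = Z-Phe-Ala-diazomethylketone 1 µM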
Target sequence (P07711 whole entry, looked up): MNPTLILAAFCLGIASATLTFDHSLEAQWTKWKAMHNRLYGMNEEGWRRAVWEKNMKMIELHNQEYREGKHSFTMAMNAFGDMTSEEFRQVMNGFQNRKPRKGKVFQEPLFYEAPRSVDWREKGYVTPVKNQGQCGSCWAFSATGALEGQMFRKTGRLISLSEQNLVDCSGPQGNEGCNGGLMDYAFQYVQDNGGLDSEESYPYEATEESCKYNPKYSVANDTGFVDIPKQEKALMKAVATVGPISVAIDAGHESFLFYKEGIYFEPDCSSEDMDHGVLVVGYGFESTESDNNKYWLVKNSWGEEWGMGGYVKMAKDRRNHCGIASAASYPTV
The depositor's hits bear a star; nt = no result given.

SMILES	PfM18AAP inh-1	RBBP9 inhibitor	Lipid droplet	L929 necroptosis	TbHK1 inh	TNF death inh	PfM18AAP inh-2	CTSL1 counter
CCN(CC)P(=O)(Oc1ccccc1)Oc1ccccc1	12	-2	-16	0	-8	0	nt	nt
O=c1[nH]c(O)c(N=Nc2ccc(SC(F)F)cc2)c(=O)[nH]1	7	-1	1	0	-11	-7	nt	nt
COc1cc(/C=C/c2nc3ccccc3c(=O)n2-c2ccc(O)cc2)ccc1O	13	nt	-2	nt	nt	nt	nt	nt
CC(C)(C)c1ccc(O)c(N=Cc2c(O)ccc3ccccc23)c1	89*	nt	1	nt	nt	nt	45*	3
N#Cc1c(/N=C/c2c(O)n(Cc3ccco3)c(=O)[nH]c2=O)sc2c1CCCC2	37*	-14	nt	0	10	-1	-43	-4
Cc1ncc(CN2CCCC(C(=O)c3sccc3C)C2)s1 (stereo not drawn)	-1	-2	3	-1	-4	1	nt	nt
O=C1NC(=O)C(=Cc2ccc(-c3ccc(S(=O)(=O)N4CCOCC4)cc3)o2)C(=O)N1	-4	nt	-6	nt	nt	nt	nt	nt
CCN1C(=O)NC(=O)/C(=C\c2cn(CC(=O)N3CCCCC3C)c3ccccc23)C1=O (stereo not drawn)	16	nt	4	nt	nt	nt	nt	nt
O=C1NC(=O)C(=Cc2coc3ccc(O)cc3c2=O)C(=O)N1	39*	6	9	0	-27	-5	19	-1
N#CC12CNCC1CN=N2 (stereo not drawn)	-2	-11	9	0	-1	0	nt	nt
Cc1ccc(-c2nc(N(C)C3CCN(C)CC3)c3ccccc3n2)cc1	9	6	27	34	-20	-4	nt	nt
O=C(O)Cn1cc(/C=C2\C(=O)NC(=O)N(c3ccc(Cl)cc3)C2=O)c2ccccc21	26	nt	16	nt	nt	nt	nt	nt
O=C1NC(=O)N(c2ccccc2)C(=O)/C1=C/C=C/c1ccco1	24	-11	-4	0	1	-22	nt	nt
O=C(O)Cn1cc(C=C2C(=O)NC(=O)NC2=O)c2ccccc21	27	nt	4	nt	nt	nt	nt	nt
CC1CCN(C(=O)CCl)CC1	-3	-6	-1	0	-6	3	nt	nt
COCCOC(=O)c1c(N)n(Cc2ccc(OC)cc2)c2nc3ccccc3nc12	35*	-7	-2	-1	-24	-2	-20	10
C#CC[N+]1(C)[C@@H]2CC[C@H]1CC(OC(=O)C(CO)c1ccccc1)C2 (stereo partly drawn)	-4	nt	nt	nt	nt	nt	nt	nt
Cc1ccsc1C(=O)C1CCCN(Cc2cc(C(C)C)n[nH]2)C1 (stereo not drawn)	-3	-1	-13	0	1	2	nt	nt
O=C1NC(=O)N(Cc2ccco2)C(=O)/C1=C/C=C/c1ccco1	35*	1	9	1	-1	-18	-4	-2
CCCOP(=O)(OCCC)C(NC(=O)c1ccccc1)=C(Cl)Cl	-2	-3	31	-1	1	0	nt	nt
CCN(CC)c1ccc(N=Cc2c(O)n(Cc3ccco3)c(=O)[nH]c2=O)cc1	42*	9	-2	4	-22	1	-52	0
C=CCn1cc(C=C2C(=O)NC(=O)NC2=O)c2ccccc21	54*	nt	nt	nt	nt	nt	33*	-5
CNC(C(=O)c1ccccc1)C(OC)c1ccc(C)cc1 (stereo not drawn)	-1	-8	-4	nt	3	1	nt	nt
COc1c2c(cc3c1OCO3)CC[N+](C)=C2	2	2	-1	0	-36	0	nt	nt
CCOC(=O)c1c(N)n(Cc2ccc(OC)cc2)c2nc3ccccc3nc12	-5	-12	nt	0	-7	-5	nt	nt
SMILES	PfM18AAP inh-1	RBBP9 inhibitor	Lipid droplet	L929 necroptosis	TbHK1 inh	TNF death inh	PfM18AAP inh-2	CTSL1 counter
Cn1cc(/C=C2\C(=O)NC(=O)N(c3ccccc3)C2=O)c2ccccc21	35*	nt	-3	nt	nt	nt	39*	1
COC(=O)C(O)(c1ccc(N=Cc2ccccc2O)c(C)c1)C(F)(F)F (stereo not drawn)	3	-7	7	0	1	1	nt	nt
C[N+]1(C)[C@@H]2CC[C@H]1CC(OC(=O)[C@@H](CO)c1ccccc1)C2 (stereo partly drawn)	44*	nt	-1	nt	nt	nt	33*	-2
COc1cc2c(cc1/C=C/[N+](=O)[O-])OCO2	38*	-11	5	-3	7	-8	17	1
CCc1ccc(N2C(=O)NC(=O)/C(=C\c3cc(C)n(-c4cc(C(=O)O)cc(C(=O)O)c4)c3C)C2=O)cc1	32*	nt	-3	nt	nt	nt	-22	-1
CCN(CC)c1ccc(/C=N/c2sc3c(c2C#N)C2CCN3CC2)c(O)c1	32*	-5	26	59	-15	3	-37	0
COc1ccccc1-n1c(O)c(/C=C2\C=Nc3ccccc32)c(=O)[nH]c1=O	40*	nt	-7	nt	nt	nt	43*	-9
O=C1NC(=O)C(=Cc2ccc(-c3ccc(F)cc3O)o2)C(=O)N1	51*	nt	-2	nt	nt	nt	58*	0
C[C@]12CC[C@@H]3c4ccc(O)c(O)c4CC[C@H]3[C@@H]1CC[C@@H]2O	57*	-2	2	nt	nt	nt	92*	-4
O=C1NC(=O)C(=Cc2ccc(-c3ccc(Cl)cc3)o2)C(=O)N1	33*	nt	0	nt	nt	nt	19	-4
CN1C(=O)C(Cc2ccc3c(c2)OCO3)C(=O)N(C)C1=O	34*	-4	1	13	4	4	0	-3
COc1ccc(-n2c(/C=C/c3ccc(O)c(O)c3)nc3ccccc3c2=O)cc1	63*	nt	13	nt	nt	nt	45*	1
CC1=C(C(=O)O)N2C(=O)[C@@H](NC(=O)CCCC(=O)O)[C@H]2SC1	36*	10	4	0	-7	0	15	3
CCN(CC)C(=O)Cn1cc(/C=C2\C(=O)NC(=O)N(c3ccccc3F)C2=O)c2ccccc21	35*	nt	nt	nt	nt	nt	-7	-5
CCCCn1c(O)c(/C(CC)=N/N2CCCCC2c2cccnc2)c(=O)[nH]c1=S (stereo not drawn)	6	-7	-30	-1	-27	1	nt	nt
CC(=O)O[C@]1(C)C(=O)OC/C2=C/CN(C)CCC(OC(=O)[C@@](O)(C(C)O)C[C@H]1C)C2=O (stereo partly drawn)	-8	nt	6	nt	nt	nt	nt	nt
N/C(=N/[N+](=O)[O-])N1CCN(C(=O)Oc2ccc([N+](=O)[O-])cc2)CC1	-1	nt	-7	nt	nt	nt	nt	nt
CN1C(=O)C(=Cc2coc3ccccc3c2=O)C(=O)N(C)C1=O	-3	-7	8	0	-17	-4	nt	nt
